Assays:
Right cardiac atrium [1] = assay: Negative inotropic activity in guinea pig spontaneously beating spontaneously beating right atrium assessed as decrease in developed tension; assay type: ADME, tissue-based; conditions: Cavia porcellus
Outline: (§1)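 Isolated spontaneously beating guinea-pig right atrium. Cumulative compound addition from 0.1 to 100 µM. Percent decrease in atrial rate, and in developed tension (n = 7–8), versus control. EC50 from log concentration–response curves by Probit analysis; not calculated when maximum effect was <50%.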

Right cardiac atrium [2] = assay: Negative inotropic activity in guinea pig spontaneously beating right atrium assessed as decrease in developed tension at 5 x 10^-5 M; assay type: ADME, tissue-based, Cavia porcellus; design: scale not given: the % may be the effect or the level left; conditions: 50 µM; outline: as §1
Left cardiac atrium [3] = assay: Negative inotropic activity in guinea pig left atrium assessed as decrease in developed tension at 5 x 10^-5 M relative to control; assay type: ADME, tissue-based, Cavia porcellus; design: scale not given: the % may be the effect or the level left; conditions: 50 µM
Outline: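 Isolated guinea-pig left atrium driven at 1 Hz. Cumulative compound concentrations from 0.1 to 100 µM. Percent decrease in developed tension versus control, n = 5–6. EC50 from log concentration–response curves by Probit analysis, n = 6–7; not calculated when maximum effect was <50%.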

Right cardiac atrium [4] = assay: Negative chronotropic activity in guinea pig spontaneously beating right atrium assessed as decrease in atrial rate at 5 x 10^-5 M; assay type: ADME, tissue-based, Cavia porcellus; design: scale not given: the % may be the effect or the level left; conditions: 50 µM; outline: as §1
Left cardiac atrium [5] = assay: Negative inotropic activity in guinea pig left atrium assessed as decrease in developed tension; assay type: ADME, tissue-based; conditions: Cavia porcellus
Ileum [6] = assay: Inhibition of calcium-induced contraction in K+-depolarized guinea pig ileum at 5 x 10^-5 M relative to control; assay type: tissue-based; conditions: Cavia porcellus
Outline: (§2)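 Isolated guinea-pig aortic strips and ileum longitudinal smooth muscle, depolarized with 80 mM K+. Calcium-induced contraction measured with cumulative compound addition. Percent inhibition relative to control. IC50 from log concentration–response curves by Probit analysis, n = 6–7; not calculated when maximum effect was <50%.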

Ileum [7] = assay: Inhibition of calcium-induced contraction in K+-depolarized guinea pig ileum; assay type: tissue-based; conditions: Cavia porcellus
[8] = system: Voltage-gated calcium channel; assay: Inhibition of K+-induced voltage gated calcium channel opening in human SH-SY5Y cells assessed as decrease in Ca2+ level at 10 uM after 10 mins by Fluo-4 dye-based fluorescence assay relative to control; assay type: cell-based
Outline: (§3)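 Confluent SH-SY5Y cells (36–72 h after seeding) loaded with Fluo-4, washed with Krebs-HEPES, then incubated 10 min with compound or DMSO. Depolarized by injecting KCl to 70 mM and fluorescence followed for 2 min. Fmax taken after 5% Triton X lysis, Fmin after MnCl2. Ca2+ rise expressed against K+-induced rise without compound; blind testing, at least three independent experiments in triplicate, mean ± SEM. IC50 obtained by sigmoidal regression.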

[9] = target: Glycogen synthase kinase-3 beta (Homo sapiens) (UniProt P49841); assay: Inhibition of GSK3beta (unknown origin) assessed as residual activity at 50 uM pre-incubated for 30 mins followed by ULight-GS (Ser641/pSer657) peptide substrate addition and measured after 1 hr by TR-FRET assay relative to control
Outline: (§4)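 TR-FRET (LANCE Ultra) kinase assay at 22 °C in 50 mM HEPES pH 7.5, 1 mM EGTA, 10 mM MgCl2, 2 mM DTT, 0.01% Tween-20, 3% DMSO. GSK-3β (0.5 nM final) preincubated 30 min with compound; ATP 10 µM and ULight-GS peptide 50 nM (final) added for 1 h. Stopped with 24 mM EDTA plus 2 nM Eu-anti-phospho-GS antibody, 1 h. Read at ex 320 nm, em 615/665 nm. Residual activity relative to DMSO; three separate experiments, mean ± SD.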

Right cardiac atrium [10] = assay: Negative chronotropic activity in guinea pig spontaneously beating right atrium assessed as decrease in atrial rate at 10^-6 M; assay type: ADME, tissue-based, Cavia porcellus; design: scale not given: the % may be the effect or the level left; conditions: 1 µM; outline: as §1
Ileum [11] = assay: Inhibition of calcium-induced contraction in K+-depolarized guinea pig ileum at 10^-5 M relative to control; assay type: tissue-based; conditions: Cavia porcellus; outline: as §2
Right cardiac atrium [12] = assay: Negative chronotropic activity in guinea pig spontaneously beating right atrium assessed as decrease in atrial rate at 10^-5 M; assay type: ADME, tissue-based, Cavia porcellus; design: scale not given: the % may be the effect or the level left; conditions: 10 µM; outline: as §1
Aorta [13] = assay: Inhibition of calcium-induced contraction in K+-depolarized guinea pig aortic strips at 5 x 10^-5 M relative to control; assay type: tissue-based; conditions: Cavia porcellus; outline: as §2
[14] = system: Left cardiac atrium (Cavia porcellus); assay: Negative inotropic activity in guinea pig left atrium driven at 1 Hz assessed as decrease in developed tension at 10^-5 M; design: scale not given: the % may be the effect or the level left; conditions: 10 µM
Left cardiac atrium [15] = assay: Negative inotropic activity in guinea pig left atrium assessed as decrease in developed tension at 10^-5 M relative to control; design: scale not given: the % may be the effect or the level left; conditions: 10 µM
Ileum [16] = assay: Inhibition of calcium-induced contraction in K+-depolarized guinea pig ileum at 10^-6 M relative to control; assay type: tissue-based; conditions: Cavia porcellus; outline: as §2
[17] = target: Voltage-gated calcium channel; assay: Inhibition of K+-induced voltage gated calcium channel opening in human SH-SY5Y cells assessed as decrease in Ca2+ level after 10 mins by Fluo-4 dye-based fluorescence assay; assay type: cell-based; outline: as §3
[18] = Cytotoxicity against human SH-SY5Y cells assessed as cell viability at 10 uM after 48 hrs by MTT assay relative to control; assay type: cell-based; conditions: read-out: Activity
Outline: (§5)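 SH-SY5Y cells seeded at 70 000 cells/well, exposed before confluence to compounds in MEM/F12 with 10% FBS for 24 h, then fresh medium with 1% FBS plus compounds for a further 24 h. MTT 1.2 mM for 2 h in dark; formazan dissolved in DMSO, absorbance at 540 nm. Viability expressed as percent of vehicle (DMSO)-treated cells; three independent experiments, mean ± SEM.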

[19] = Cytotoxicity against human SH-SY5Y cells assessed as cell viability at 30 uM after 48 hrs by MTT assay relative to control; assay type: cell-based; conditions: read-out: Activity; outline: as §5
[20] = target: Glycogen synthase kinase-3 beta (Homo sapiens) (UniProt P49841); assay: Inhibition of GSK3beta (unknown origin) assessed as residual activity at 3.12 uM pre-incubated for 30 mins followed by ULight-GS (Ser641/pSer657) peptide substrate addition and measured after 1 hr by TR-FRET assay relative to control; outline: as §4
Right cardiac atrium [21] = assay: Negative chronotropic activity in guinea pig spontaneously beating right atrium assessed as decrease in atrial rate at 10^-7 M; assay type: ADME, tissue-based, Cavia porcellus; design: scale not given: the % may be the effect or the level left; conditions: 0.1 µM
Aorta [22] = assay: Inhibition of calcium-induced contraction in K+-depolarized guinea pig aortic strips at 10^-6 M relative to control; conditions: Cavia porcellus, read-out: INH
Ileum [23] = assay: Inhibition of calcium-induced contraction in K+-depolarized guinea pig ileum at […] relative to control; conditions: Cavia porcellus, read-out: INH

Glycogen synthase kinase-3 beta (Homo sapiens), sequence (P49841 whole entry, looked up): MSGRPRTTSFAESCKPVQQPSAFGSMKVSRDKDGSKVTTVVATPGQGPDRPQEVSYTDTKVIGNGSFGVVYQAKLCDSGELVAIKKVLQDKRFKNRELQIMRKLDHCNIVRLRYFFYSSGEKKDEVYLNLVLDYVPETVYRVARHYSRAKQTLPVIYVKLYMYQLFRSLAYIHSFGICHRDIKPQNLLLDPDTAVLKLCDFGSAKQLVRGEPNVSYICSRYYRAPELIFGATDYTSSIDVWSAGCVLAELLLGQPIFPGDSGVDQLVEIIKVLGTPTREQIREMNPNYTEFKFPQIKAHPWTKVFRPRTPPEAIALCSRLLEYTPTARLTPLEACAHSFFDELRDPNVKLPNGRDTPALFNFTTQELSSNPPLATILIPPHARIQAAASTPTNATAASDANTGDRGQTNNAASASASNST

SMILES	EC50 (Right cardiac atrium [1]) [µM]	Activity (Right cardiac atrium [2]) [%]	Activity (Left cardiac atrium [3]) [%]	EC50 (Left cardiac atrium [5]) [µM]	inhibition at 50 µM (Ileum [6]) [%]	EC50 (Ileum [7]) [µM]	inhibition (INH) [8] [%]	Activity (Right cardiac atrium [12]) [%]	inhibition at 50 µM (Aorta [13]) [%]	Activity [14] [%]	Activity (Left cardiac atrium [15]) [%]	IC50 [17] [µM]	viability at 48 h, 10 µM [18] [%]	viability at 48 h, 30 µM [19] [%]	other results
O=C1NC(=O)C2C1C1c3ccccc3C2(/C=N/Cc2ccccc2)c2ccccc21 (stereo unspecified)	2.87	85	75	0.85	85	12.1	4								Activity (Right cardiac atrium [4]): 26%; Activity [9]: 51%
Nc1ccc2c(c1)C1c3ccccc3C2C2C(=O)NC(=O)C12 (stereo unspecified)	2.2	79	74	1.49		1.27	6								Activity (Right cardiac atrium [10]): 15%; inhibition at 10 µM (Ileum [11]): 90%
Nc1cccc2c1C1c3ccccc3C2C2C(=O)NC(=O)C12 (stereo unspecified)	1.87	92	82	1.91	97	14.7	11	42	8						
CC(=O)c1ccc2c(c1)C1c3ccccc3C2C2C(=O)NC(=O)C12 (stereo unspecified)			11		85	0.77	20	33	18	4					
O=C1NC(=O)C2C3c4ccccc4C(c4ccc(Cl)cc43)C12 (stereo unspecified)	2.48			0.43		3.33	39	47	21	87	80	15	91	97	inhibition at 1 µM (Ileum [16]): 90%
O=C1NC(=O)C2C1C1(Cl)c3ccccc3C2(Cl)c2ccccc21 (stereo unspecified)	0.47	97	97	0.22		0.49	38		7			15	95	92	inhibition at 1 µM (Ileum [16]): 68%; Activity [9]: 48%
CC(=O)Nc1cccc2c1C1c3ccccc3C2C2C(=O)NC(=O)C12 (stereo unspecified)		34		0.32	12		0		6		65				Activity (Right cardiac atrium [4]): 8%
CCCCCCCNC(=O)C12c3ccccc3C(c3ccccc31)C1C(=O)NC(=O)C12 (stereo unspecified)	0.51			1.91	94	3.67	56	45	6	85	76	9	85	87	Activity [20]: 55%; Activity [9]: 10%
COCCOC(=O)C1=C(C)NC(C)=C(C(=O)OC(C)C)C1c1cccc([N+](=O)[O-])c1 (stereo unspecified) [NIMODIPINE]							25					14			
CC(=O)Nc1ccc2c(c1)C1c3ccccc3C2C2C(=O)NC(=O)C12 (stereo unspecified)	2.18	93	79	3.65		2.51	8		10						Activity (Right cardiac atrium [4]): 37%; inhibition at 10 µM (Ileum [11]): 67%
COC(=O)C1=C(C)NC(C)=C(C(=O)OC)C1c1ccccc1[N+](=O)[O-] [NIFEDIPINE]						0.0015									Activity (Left cardiac atrium [15]; Left cardiac atrium): 97%; Activity (Right cardiac atrium [21]): 85%; inhibition at 1 µM (Aorta [22]): 82%; inhibition at 0.005 µM (Ileum [23]): 70%
O=C1NC(=O)C2C3c4ccccc4C(c4cccc(Cl)c43)C12 (stereo unspecified)	1.08			0.87		1.18	37	37	9	94	93	11	92	93	inhibition at 10 µM (Ileum [11]): 90%

From ChEMBL document CHEMBL4411273, “Polycyclic maleimide-based derivatives as first dual modulators of neuronal calcium channels and GSK-3β for Alzheimer's disease treatment” (Eur J Med Chem, 2019)
